One may read the Cmax as the peak of the concentration-time curve. One may read the IC50 as the point on the concentration scale where inhibition reaches its midpoint. The term Ki denotes a dissociation constant, usually derived from enzyme kinetics or from competition with a known ligand. As usually defined, the Emax is the maximal effect, on the per cent scale that the assay sets. As a reminder, the EC50 is the midpoint of the concentration-response curve.

Data set [1] in a line: Cmax in Sprague-Dawley CD-1 rat plasma at 3 mg/kg, po administered as cassette dose via gavage measured up to 24 hrs by LC/MS analysis. It is filed as ADME, organism-based. On the set-up: dose 3 mg/kg, route oral. Put shortly: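 Three male Sprague Dawley CD-1 rats (220-250g) with jugular vein catheters; three test compounds plus a reference dosed together by oral gavage, 3mg/kg each, in DMSO:0.5% methylcellulose 10:90 (0.6mg/mL per compound), 5mL/kg. Plasma sampled pre-dose and at 0.25, 0.5, 1, 2, 4, 6, 8, 24 h; LC/MS.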

For data set [2], the target named is T1, Cytochrome P450 1A2 (Homo sapiens, UniProt P05177).
T1 sequence (P05177 whole entry): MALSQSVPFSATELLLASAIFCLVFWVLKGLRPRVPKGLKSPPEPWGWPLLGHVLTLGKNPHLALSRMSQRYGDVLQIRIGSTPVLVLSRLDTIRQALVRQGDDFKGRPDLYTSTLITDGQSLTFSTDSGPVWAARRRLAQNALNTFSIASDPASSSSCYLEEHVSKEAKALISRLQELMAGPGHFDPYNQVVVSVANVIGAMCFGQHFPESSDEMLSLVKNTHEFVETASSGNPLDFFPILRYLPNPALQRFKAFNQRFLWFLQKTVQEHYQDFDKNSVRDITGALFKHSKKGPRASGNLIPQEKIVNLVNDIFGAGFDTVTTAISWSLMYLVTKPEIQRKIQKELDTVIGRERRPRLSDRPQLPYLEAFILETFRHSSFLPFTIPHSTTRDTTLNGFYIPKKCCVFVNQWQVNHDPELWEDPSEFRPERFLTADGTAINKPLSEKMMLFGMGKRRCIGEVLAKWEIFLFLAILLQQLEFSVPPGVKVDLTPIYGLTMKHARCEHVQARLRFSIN
Kind of data set: Inhibition of CYP1A2 (unknown origin). The data set is classed as ADME.

Data set [3] concerns the target T2, Glucocorticoid receptor (Rattus norvegicus) (UniProt P06536).
T2 sequence (whole entry): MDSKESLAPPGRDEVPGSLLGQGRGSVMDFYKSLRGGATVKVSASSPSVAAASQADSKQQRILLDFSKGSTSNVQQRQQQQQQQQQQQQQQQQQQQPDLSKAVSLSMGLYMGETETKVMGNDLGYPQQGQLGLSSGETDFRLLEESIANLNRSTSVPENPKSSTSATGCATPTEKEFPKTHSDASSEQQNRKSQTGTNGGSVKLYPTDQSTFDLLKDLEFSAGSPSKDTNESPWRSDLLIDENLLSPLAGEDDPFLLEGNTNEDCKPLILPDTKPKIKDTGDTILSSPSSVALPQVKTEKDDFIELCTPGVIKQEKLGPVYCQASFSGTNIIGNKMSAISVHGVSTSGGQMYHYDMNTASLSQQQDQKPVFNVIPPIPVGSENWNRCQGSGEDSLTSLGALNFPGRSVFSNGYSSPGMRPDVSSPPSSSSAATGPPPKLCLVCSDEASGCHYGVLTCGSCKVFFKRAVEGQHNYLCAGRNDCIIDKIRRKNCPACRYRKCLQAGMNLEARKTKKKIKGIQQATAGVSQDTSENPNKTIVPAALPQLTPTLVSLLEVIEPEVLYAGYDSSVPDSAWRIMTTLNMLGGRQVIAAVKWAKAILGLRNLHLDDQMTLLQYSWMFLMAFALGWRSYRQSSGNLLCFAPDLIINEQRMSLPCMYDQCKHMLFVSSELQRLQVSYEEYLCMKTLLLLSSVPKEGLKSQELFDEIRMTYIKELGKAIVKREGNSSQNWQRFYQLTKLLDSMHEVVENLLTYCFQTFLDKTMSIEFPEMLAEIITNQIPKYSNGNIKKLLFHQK
Kind of data set: (§1) Antagonist activity at rat glucocorticoid receptor in primary hepatocytes assessed as dexamethasone-induced tyrosine amino transferase activity preincubated for 30 mins followed by dexamethasone addition measured after 20 hrs. It is filed as cell-based.

Data set [4] deals with T3, Glucocorticoid receptor (Rattus norvegicus, UniProt P06536).
T3 sequence (P06536 whole entry): T2 sequence (whole entry)
The data set is described as §1. It is filed as cell-based.

The target of data set [5] is T4, Cytochrome P450 3A5 (Homo sapiens, UniProt P20815). Put plainly: Inhibition of CYP3A5 (unknown origin). It is filed as ADME.
Data set [6] deals with T2, Glucocorticoid receptor (Rattus norvegicus). Put plainly: (§2) Agonist activity at rat glucocorticoid receptor in primary hepatocytes assessed as induction of tyrosine amino transferase activity measured after 20 hrs. It is filed as cell-based.
Data set [7] concerns the target T3, Glucocorticoid receptor. The description is as §2. The data set is classed as cell-based.
Data set [8] deals with T5, Cytochrome P450 2B6 (Homo sapiens, UniProt P20813).
T5 sequence (P20813 whole entry): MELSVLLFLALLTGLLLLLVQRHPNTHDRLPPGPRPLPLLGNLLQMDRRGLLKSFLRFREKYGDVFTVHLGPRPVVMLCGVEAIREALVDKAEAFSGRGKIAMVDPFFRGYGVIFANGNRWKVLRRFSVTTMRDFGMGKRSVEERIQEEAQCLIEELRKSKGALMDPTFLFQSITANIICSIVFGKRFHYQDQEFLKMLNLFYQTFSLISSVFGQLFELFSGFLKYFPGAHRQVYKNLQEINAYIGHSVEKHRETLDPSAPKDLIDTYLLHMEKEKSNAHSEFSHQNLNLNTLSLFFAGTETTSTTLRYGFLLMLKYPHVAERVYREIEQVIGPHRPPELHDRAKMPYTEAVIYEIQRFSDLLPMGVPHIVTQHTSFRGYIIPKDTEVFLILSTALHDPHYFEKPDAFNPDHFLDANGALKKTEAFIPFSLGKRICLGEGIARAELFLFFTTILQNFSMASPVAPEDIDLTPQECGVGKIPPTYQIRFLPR
Put plainly: Induction of CYP2B6 in human hepatocytes. It is filed as ADME, cell-based.

Data set [9] addresses Cytochrome P450 3A4 (Homo sapiens, UniProt P08684). Put plainly: Induction of CYP3A4 in human hepatocytes. It is filed as ADME, cell-based.
The species named for data set [10] is Macaca mulatta. Kind of data set: Agonist activity at monkey glucocorticoid receptor in primary hepatocytes assessed as induction of tyrosine amino transferase activity measured after 20 hrs. It is filed as cell-based.
In data set [11] the target is T4, Cytochrome P450 3A5. Kind of data set: Time-dependent inhibition of CYP3A5 (unknown origin). It is filed as ADME.
A short description of data set [12]: Protein binding in rat plasma. The data set is classed as ADME, cell-free. The conditions noted are these: read-out: PPB (converted).
The target in data set [13] is Cytochrome P450 2D6 (Homo sapiens, UniProt P10635). Kind of data set: Inhibition of CYP2D6 (unknown origin). It is filed as ADME.
The nature of data set [14]: Protein binding in monkey plasma. The conditions noted are these: rhesus monkey, read-out: PPB (converted). The data set is classed as ADME, cell-free, Macaca mulatta.
Data set [15] concerns the target Cytochrome P450 2C19 (Homo sapiens, UniProt P33261). Put plainly: Inhibition of CYP2C19 (unknown origin). It is filed as ADME.

T4 sequence (P20815 whole entry): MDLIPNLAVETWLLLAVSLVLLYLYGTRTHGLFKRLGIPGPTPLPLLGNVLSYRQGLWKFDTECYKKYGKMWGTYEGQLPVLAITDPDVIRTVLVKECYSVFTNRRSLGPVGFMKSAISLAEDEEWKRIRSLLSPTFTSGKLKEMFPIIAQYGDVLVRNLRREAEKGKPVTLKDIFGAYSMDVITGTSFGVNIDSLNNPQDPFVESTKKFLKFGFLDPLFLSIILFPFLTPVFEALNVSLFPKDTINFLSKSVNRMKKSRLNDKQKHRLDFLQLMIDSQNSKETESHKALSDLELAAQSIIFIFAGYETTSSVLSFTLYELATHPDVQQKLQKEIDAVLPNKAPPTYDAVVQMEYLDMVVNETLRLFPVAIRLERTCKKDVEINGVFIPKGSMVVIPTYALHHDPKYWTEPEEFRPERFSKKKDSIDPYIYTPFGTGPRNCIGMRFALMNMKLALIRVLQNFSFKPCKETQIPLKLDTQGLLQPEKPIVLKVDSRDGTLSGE
Cytochrome P450 2C19, sequence (P33261 whole entry): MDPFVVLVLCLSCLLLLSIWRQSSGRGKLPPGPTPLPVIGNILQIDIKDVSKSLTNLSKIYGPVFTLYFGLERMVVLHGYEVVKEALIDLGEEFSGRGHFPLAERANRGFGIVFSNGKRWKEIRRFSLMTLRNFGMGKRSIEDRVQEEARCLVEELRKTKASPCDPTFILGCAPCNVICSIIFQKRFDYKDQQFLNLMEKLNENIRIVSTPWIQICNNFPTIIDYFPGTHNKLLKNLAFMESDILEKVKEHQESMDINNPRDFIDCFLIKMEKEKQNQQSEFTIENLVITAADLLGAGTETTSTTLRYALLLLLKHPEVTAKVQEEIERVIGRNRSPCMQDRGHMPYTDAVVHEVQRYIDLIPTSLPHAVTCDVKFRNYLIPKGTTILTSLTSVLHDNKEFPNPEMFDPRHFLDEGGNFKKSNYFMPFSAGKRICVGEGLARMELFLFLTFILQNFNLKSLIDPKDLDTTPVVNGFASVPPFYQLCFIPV
Cytochrome P450 3A4, sequence (P08684 whole entry): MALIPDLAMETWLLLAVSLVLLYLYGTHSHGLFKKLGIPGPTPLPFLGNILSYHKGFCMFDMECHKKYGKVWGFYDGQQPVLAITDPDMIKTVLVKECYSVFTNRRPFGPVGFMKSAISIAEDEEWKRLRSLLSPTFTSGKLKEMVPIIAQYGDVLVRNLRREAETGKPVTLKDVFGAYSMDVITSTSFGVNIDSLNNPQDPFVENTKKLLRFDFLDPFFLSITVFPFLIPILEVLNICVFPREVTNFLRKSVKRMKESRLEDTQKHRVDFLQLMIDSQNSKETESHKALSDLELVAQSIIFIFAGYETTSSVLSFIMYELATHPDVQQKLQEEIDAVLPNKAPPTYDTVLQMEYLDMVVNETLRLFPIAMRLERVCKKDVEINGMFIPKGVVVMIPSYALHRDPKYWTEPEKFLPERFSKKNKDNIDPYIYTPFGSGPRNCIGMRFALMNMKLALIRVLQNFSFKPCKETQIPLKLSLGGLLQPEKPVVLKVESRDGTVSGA
Cytochrome P450 2D6, sequence (P10635 whole entry): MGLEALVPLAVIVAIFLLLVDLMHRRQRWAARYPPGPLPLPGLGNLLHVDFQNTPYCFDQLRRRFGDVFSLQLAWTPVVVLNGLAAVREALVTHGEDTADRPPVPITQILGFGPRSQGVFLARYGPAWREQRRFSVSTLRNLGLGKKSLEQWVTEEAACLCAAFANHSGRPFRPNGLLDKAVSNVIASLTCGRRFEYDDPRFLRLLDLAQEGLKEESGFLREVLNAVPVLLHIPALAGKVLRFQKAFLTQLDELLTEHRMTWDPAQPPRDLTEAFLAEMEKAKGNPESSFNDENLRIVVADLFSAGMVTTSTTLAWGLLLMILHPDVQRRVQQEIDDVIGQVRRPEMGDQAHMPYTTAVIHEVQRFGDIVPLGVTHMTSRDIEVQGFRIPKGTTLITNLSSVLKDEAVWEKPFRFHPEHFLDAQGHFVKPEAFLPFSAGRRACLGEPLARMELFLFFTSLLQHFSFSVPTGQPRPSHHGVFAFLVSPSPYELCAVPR

`Cn1cc(S(=O)(=O)N2CCC3=Cc4c(cnn4-c4ccc(F)cc4)C[C@]3(C(=O)c3cc(C(F)(F)F)ccn3)C2)cn1` [RELACORILANT] gave a Cmax in data set [1] of 262 ng/mL. The IC50 in [2] is above 10 µM; in data set [5] it was 4.9 µM; in data set [13], 9 µM; in [15], 8 µM. Further, the Imax in [3] was determined as 54.2%. Also, the Ki in [4] was determined as 0.012 µM. The figures for the Emax in data set [6] and in data set [10] were 22% and 0%, respectively. In addition, the EC50 in [7] was above 10 µM. For the same molecule, the Activity entry in [8] and in data set [9] was “Not Active” in each case. In addition, in data set [11], the TDI entry is listed as “Not Active”. The fraction unbound in data set [12] was 0.003; in data set [14] it was 0.011.

(Values after ChEMBL document CHEMBL4049426, “Identification of the Clinical Candidate (R)-(1-(4-Fluorophenyl)-6-((1-methyl-1H-pyrazol-4-yl)sulfonyl)-4,4a,5,6,7,8-hexahydro-1H-pyrazolo[3,4-g]isoquinolin-4a-yl)(4-(trifluoromethyl)pyridin-2-yl)methanone (CORT125134): A Selective Glucocorticoid Receptor (GR) Antagonist” (J Med Chem, 2017).)
